Data on 2 molecules can be found in ChEMBL document CHEMBL5712898, “H3K27me1 is essential for MMP-9-dependent H3N-terminal tail proteolysis during osteoclastogenesis” (Epigenetics Chromatin, 2018).

For assay [1], the system named is Osteoclast. The experiment in a line: Inhibition of EZH1/2 in M-CSF/RANKL-induced OCP cells (unknown origin) assessed as reduction in H3K27me2 level at 2 uM cultured for 0, 1, 3, and 5 days with RANKL by Western blot analysis. Conditions: Homo sapiens, time 5.0 day. Background: In western blotting, separated proteins are transferred to a membrane and probed.
Assay [2] concerns Osteoclast. Briefly: Inhibition of EZH1/2 in M-CSF/RANKL-induced OCP cells (unknown origin) assessed as reduction in H3K27me3 level at 2 uM cultured for 0, 1, 3, and 5 days with RANKL by Western blot analysis. The following applies: Homo sapiens, time 5.0 day.
Assay [3] has as its system Osteoclast. Briefly: Inhibition of EZH1/2 in M-CSF/RANKL-induced OCP cells (unknown origin) assessed as reduction in H3NT proteolysis at 2 uM cultured for 0, 1, 3, and 5 days with RANKL by Western blot analysis. The following applies: Homo sapiens, time 5.0 day.
For assay [4], the target named is Matrix metalloproteinase-9 (Homo sapiens) (UniProt P14780). Briefly: Inhibition of MMP-9 in M-CSF/RANKL-induced OCP cells (unknown origin) assessed as reduction in H3NT proteolysis at 10 nM cultured for 0, 1, 3, and 5 days with RANKL by Western blot analysis. Conditions: Osteoclast, time 5.0 day. Format: cell-based. Put shortly: (§1)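 Osteoclast precursor cells cultured with 30 ng/ml M-CSF plus 50 ng/ml RANKL for 0, 1, 3 or 5 days, with BIX01294 (1.5 µM) and/or MMP-9 inhibitor I (10 nM) in the medium. Nuclei were isolated in HEPES pH 7.4 sucrose buffer with 0.2% Triton X-100, and chromatin was extracted in EDTA/EGTA buffer. Cleaved H3 was detected as a faster-migrating band on Western blot with H3 C-terminal antibody.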

Assay [5] shares this target. Briefly: Inhibition of MMP-9 in M-CSF/RANKL-induced OCP cells (unknown origin) assessed as reduction in H3NT proteolysis at 10 nM co-treated with 1.5 uM BIX01294 cultured for 0, 1, 3, and 5 days with RANKL by Western blot analysis. The format is cell-based. Conditions: Osteoclast, time 5.0 day. The essentials:
as §1

For assay [6] the target is unchanged. The experiment in a line: Inhibition of MMP-9 in M-CSF/RANKL-induced OCP cells (unknown origin) assessed as reduction in TRAP-positive cells at 10 nM co-treated with 1.5 uM BIX01294 cultured for 0, 1, 3, and 5 days with RANKL by light microscopic analysis. The format is cell-based. The following applies: Osteoclast, time 5.0 day. The essentials: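 OCP cells were differentiated with 30 ng/ml M-CSF and 50 ng/ml RANKL, with media carrying BIX01294 (1.5 µM) and/or MMP-9 inhibitor I (10 nM). On days 0, 1, 3 and 5 cells were formaldehyde-fixed and stained for tartrate-resistant acid phosphatase with an acid phosphatase leukocyte kit. TRAP-positive cells with three or more nuclei were counted as osteoclasts under a light microscope.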

Assay [7] has the same target. The experiment in a line: Inhibition of MMP-9 in M-CSF/RANKL-induced OCP cells (unknown origin) assessed as reduction in accumulation of G9a in the P region of Nfatc1 gene at 10 nM cultured for 3 days with RANKL by ChIPac-qPCR analysis. The following applies: Osteoclast, time 3.0 day. Format: cell-based. In general terms: Real-time PCR tracks product formation cycle by cycle.

For assay [8] the target is unchanged. Briefly: Inhibition of MMP-9 in M-CSF/RANKL-induced OCP cells (unknown origin) assessed as reduction in accumulation of G9a in the CR region of Lif gene at 10 nM cultured for 3 days with RANKL by ChIPac-qPCR analysis. The format is cell-based. Conditions: Osteoclast, time 3.0 day.
The target is the same in assay [9]. The experiment in a line: Inhibition of MMP-9 in M-CSF/RANKL-induced OCP cells (unknown origin) assessed as reduction in accumulation of G9a in the P and CR region of Xpr1 gene at 10 nM cultured for 3 days with RANKL by ChIPac-qPCR analysis. The format is cell-based. Conditions: Osteoclast, time 3.0 day.
Assay [10] shares this target. Briefly: Inhibition of MMP-9 in M-CSF/RANKL-induced OCP cells (unknown origin) assessed as reduction in accumulation of H3K27me1 in the P region of Nfatc1 gene at 10 nM cultured for 3 days with RANKL by ChIPac-qPCR analysis. The format is cell-based. Conditions: Osteoclast, time 3.0 day. Put shortly: (§2)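 Cells were 3-day RANKL-induced OCP cultures (30 ng/ml M-CSF, 50 ng/ml RANKL) with inhibitor in the medium. Chromatin was fixed with […], acetylated with 20 mM acetic anhydride, and immunoprecipitated; crosslinks were reversed overnight at 65 °C. Occupancy was measured by qPCR at the Nfatc1 promoter, the Lif coding region and the Xpr1 promoter plus coding region. Data are given as mean ± SD.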

For assay [11] the target is unchanged. Briefly: Inhibition of MMP-9 in M-CSF/RANKL-induced OCP cells (unknown origin) assessed as reduction in accumulation of H3K27me1 in the CR region of Lif gene at 10 nM cultured for 3 days with RANKL by ChIPac-qPCR analysis. Format: cell-based. Conditions: Osteoclast, time 3.0 day. Put shortly: as §2
Assay [12] shares this target. Briefly: Inhibition of MMP-9 in M-CSF/RANKL-induced OCP cells (unknown origin) assessed as reduction in accumulation of H3K27me1 in the P and CR region of Xpr1 gene at 10 nM cultured for 3 days with RANKL by ChIPac-qPCR analysis. The format is cell-based. The following applies: Osteoclast, time 3.0 day. The essentials:
as §2

Assay [13] has the same target. The experiment in a line: Inhibition of MMP-9 in M-CSF/RANKL-induced OCP cells (unknown origin) assessed as reduction in Nfatc1 mRNA expression at 10 nM cultured for 3 days with RANKL by RT-qPCR analysis. Format: cell-based. Conditions: Osteoclast, time 3.0 day. The essentials: (§3)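 OCP cells were induced for 3 days with 30 ng/ml M-CSF and 50 ng/ml RANKL, with BIX01294 (1.5 µM) and/or MMP-9 inhibitor I (10 nM) added to the medium. Nfatc1, Lif and Xpr1 transcripts were quantified by RT-qPCR as fold change. Data are given as mean ± SD.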

Assay [14] shares this target. Briefly: Inhibition of MMP-9 in M-CSF/RANKL-induced OCP cells (unknown origin) assessed as reduction in Lif mRNA expression at 10 nM cultured for 3 days with RANKL by RT-qPCR analysis. The format is cell-based. The following applies: Osteoclast, time 3.0 day. Put shortly: as §3
For assay [15] the target is unchanged. The experiment in a line: Inhibition of MMP-9 in M-CSF/RANKL-induced OCP cells (unknown origin) assessed as reduction in Xpr1 mRNA expression at 10 nM cultured for 3 days with RANKL by RT-qPCR analysis. Format: cell-based. Conditions: Osteoclast, time 3.0 day. The essentials: as §3
For assay [16] the target is unchanged. The experiment in a line: Inhibition of MMP-9 in M-CSF/RANKL-induced OCP cells (unknown origin) assessed as reduction in Nfatc1 mRNA expression at 10 nM co-treated with BIX01294 cultured for 3 days with RANKL by RT-qPCR analysis. Format: cell-based. Conditions: Osteoclast, time 3.0 day. The essentials:
as §3

Assay [17] has the same target. The experiment in a line: Inhibition of MMP-9 in M-CSF/RANKL-induced OCP cells (unknown origin) assessed as reduction in Lif mRNA expression at 10 nM co-treated with BIX01294 cultured for 3 days with RANKL by RT-qPCR analysis. The format is cell-based. Conditions: Osteoclast, time 3.0 day. The essentials: as §3
For assay [18] the target is unchanged. The experiment in a line: Inhibition of MMP-9 in M-CSF/RANKL-induced OCP cells (unknown origin) assessed as reduction in Xpr1 mRNA expression at 10 nM co-treated with BIX01294 cultured for 3 days with RANKL by RT-qPCR analysis. The format is cell-based. The following applies: Osteoclast, time 3.0 day. The essentials: as §3

Calls of active or inactive are those of the source. The calls are words filed in the database; no cut-off is given here.

Matrix metalloproteinase-9 (Homo sapiens), sequence (P14780 whole entry): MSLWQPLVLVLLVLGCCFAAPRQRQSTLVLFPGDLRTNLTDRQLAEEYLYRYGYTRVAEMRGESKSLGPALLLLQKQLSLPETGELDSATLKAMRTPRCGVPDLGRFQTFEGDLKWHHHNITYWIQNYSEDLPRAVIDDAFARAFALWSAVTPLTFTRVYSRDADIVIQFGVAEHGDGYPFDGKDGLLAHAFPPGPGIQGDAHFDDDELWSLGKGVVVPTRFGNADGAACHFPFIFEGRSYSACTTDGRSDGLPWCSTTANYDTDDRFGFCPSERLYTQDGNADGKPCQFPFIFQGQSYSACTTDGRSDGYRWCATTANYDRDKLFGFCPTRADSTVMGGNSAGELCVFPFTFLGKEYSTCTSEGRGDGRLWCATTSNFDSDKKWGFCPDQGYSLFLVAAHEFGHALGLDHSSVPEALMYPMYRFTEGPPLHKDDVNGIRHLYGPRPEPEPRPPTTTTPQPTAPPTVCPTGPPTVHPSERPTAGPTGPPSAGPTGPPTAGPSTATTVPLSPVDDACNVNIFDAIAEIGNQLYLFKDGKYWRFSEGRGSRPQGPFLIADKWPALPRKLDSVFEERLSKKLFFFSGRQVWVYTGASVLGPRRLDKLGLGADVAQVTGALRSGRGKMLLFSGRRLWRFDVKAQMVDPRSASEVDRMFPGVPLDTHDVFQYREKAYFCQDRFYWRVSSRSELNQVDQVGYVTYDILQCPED

`CCCc1cc(C)[nH]c(=O)c1CNC(=O)c1cc(-c2ccc(N3CCN(C(C)C)CC3)nc2)cc2c1cnn2C(C)C`: the inhibition entry in [1] and in [2] was “Active” each time. Moreover, the inhibition result in assay [3] was “inactive”.
`CCN(CC)Cc1cc(C)c(N(Cc2ccccc2)S(=O)(=O)c2ccc(OC)cc2)c(C(=O)NO)c1`: the inhibition result in assay [4], in assay [5], in assay [6], in assay [13], in assay [14] and in assay [15] was “Active” each time. Also, the inhibition result in assay [16], in [17] and in assay [18] was “Active” in each case. Also, the inhibition result in assay [7], in [8], in assay [9], in assay [10], in assay [11] and in [12] was “inactive” in each case.
